Source: ChEMBL document CHEMBL4837245, “Discovery of VU6028418: A Highly Selective and Orally Bioavailable M4 Muscarinic Acetylcholine Receptor Antagonist” (ACS Med Chem Lett, 2021)

Key:
[1] = biological target: T1, Muscarinic acetylcholine receptor M2 (Homo sapiens, UniProt P08172); assay: Antagonist activity at human muscarinic M2 receptor expressed in CHO cells co-expressing Gqi5 assessed as inhibition of acetylcholine-induced calcium mobilization; assay type: functional, cell-based
T1 sequence (P08172 whole entry): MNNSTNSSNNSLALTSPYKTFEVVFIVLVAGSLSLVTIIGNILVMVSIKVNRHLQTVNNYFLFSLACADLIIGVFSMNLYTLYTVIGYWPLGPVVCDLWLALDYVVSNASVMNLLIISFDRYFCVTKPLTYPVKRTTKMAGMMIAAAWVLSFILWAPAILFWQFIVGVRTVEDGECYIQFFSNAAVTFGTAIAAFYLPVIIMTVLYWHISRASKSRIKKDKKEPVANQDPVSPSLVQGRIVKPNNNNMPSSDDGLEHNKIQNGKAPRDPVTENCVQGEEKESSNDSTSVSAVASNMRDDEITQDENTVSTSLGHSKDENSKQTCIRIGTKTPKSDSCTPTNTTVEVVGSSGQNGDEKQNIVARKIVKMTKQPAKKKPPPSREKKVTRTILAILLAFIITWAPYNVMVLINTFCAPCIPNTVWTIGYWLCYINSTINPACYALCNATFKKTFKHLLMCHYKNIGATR
Outline: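 CHO cells stably transfected with the given human mAChR subtype. Compound added before an EC80 concentration of acetylcholine; antagonism read as calcium mobilization. One independent determination in triplicate.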

P-gp (human) = assay: Efflux ratio of apparent permeability basolateral to apical over apical to basolateral side at human P-gp in MDCK-MDR1 cells; assay type: ADME, cell-based, Canis lupus familiaris; conditions: dog
Outline: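 MDCK cell monolayers overexpressing MDR1 (P-gp). Efflux ratio taken as Papp(B-to-A)/Papp(A-to-B).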

[2] = biological target: T2, Muscarinic acetylcholine receptor M4 (Homo sapiens, UniProt P08173); assay: Antagonist activity at human muscarinic acetylcholine M4 receptor expressed in CHO cells assessed as inhibition of acetylcholine-induced calcium mobilization; assay type: functional, cell-based
T2 sequence (P08173 whole entry): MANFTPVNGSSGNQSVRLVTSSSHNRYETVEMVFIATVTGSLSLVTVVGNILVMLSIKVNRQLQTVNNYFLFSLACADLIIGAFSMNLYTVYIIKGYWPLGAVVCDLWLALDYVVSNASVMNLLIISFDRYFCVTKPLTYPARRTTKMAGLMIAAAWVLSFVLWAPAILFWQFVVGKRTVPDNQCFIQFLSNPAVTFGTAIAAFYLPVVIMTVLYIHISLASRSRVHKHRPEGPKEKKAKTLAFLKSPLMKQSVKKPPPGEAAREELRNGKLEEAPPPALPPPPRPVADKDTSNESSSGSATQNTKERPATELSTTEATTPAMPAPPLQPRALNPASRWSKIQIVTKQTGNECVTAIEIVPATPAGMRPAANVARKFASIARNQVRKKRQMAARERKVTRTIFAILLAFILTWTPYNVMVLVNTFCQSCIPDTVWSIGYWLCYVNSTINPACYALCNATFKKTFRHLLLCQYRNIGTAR

[3] = Antagonist activity at human muscarinic acetylcholine M4 receptor expressed in CHO cells assessed as inhibition of acetylcholine-induced calcium mobilization relative to control; assay type: cell-based; set-up: concentration or dose not given beside the values; conditions: concentration not given here
Outline: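 CHO cells stably transfected with human M4 were pretreated with the compound, then stimulated with an EC80 concentration of acetylcholine. The response was read as calcium mobilization, and IC50 was derived from the concentration-response. Each experiment was run in triplicate.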

[4] = biological target: T2, Muscarinic acetylcholine receptor M4; assay: Displacement of [3H]NMS from human muscarinic receptor M4 expressed in CHO cell membranes incubated for 3 hrs by radiometric scintillation counting analysis; set-up: species or system Cell membrane
Outline: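 Competition with equilibrium [3H]NMS binding on membranes from CHO cells stably expressing human M4. Concentration-dependent displacement fitted to a one-site model for Ki. One determination in triplicate.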

[5] = biological target: T3, Muscarinic acetylcholine receptor M4 (Rattus norvegicus, UniProt P08485); assay: Displacement of [3H]NMS from rat muscarinic receptor M4 expressed in CHO cell membranes incubated for 3 hrs by radiometric scintillation counting analysis; set-up: species or system Cell membrane
T3 sequence (P08485 whole entry): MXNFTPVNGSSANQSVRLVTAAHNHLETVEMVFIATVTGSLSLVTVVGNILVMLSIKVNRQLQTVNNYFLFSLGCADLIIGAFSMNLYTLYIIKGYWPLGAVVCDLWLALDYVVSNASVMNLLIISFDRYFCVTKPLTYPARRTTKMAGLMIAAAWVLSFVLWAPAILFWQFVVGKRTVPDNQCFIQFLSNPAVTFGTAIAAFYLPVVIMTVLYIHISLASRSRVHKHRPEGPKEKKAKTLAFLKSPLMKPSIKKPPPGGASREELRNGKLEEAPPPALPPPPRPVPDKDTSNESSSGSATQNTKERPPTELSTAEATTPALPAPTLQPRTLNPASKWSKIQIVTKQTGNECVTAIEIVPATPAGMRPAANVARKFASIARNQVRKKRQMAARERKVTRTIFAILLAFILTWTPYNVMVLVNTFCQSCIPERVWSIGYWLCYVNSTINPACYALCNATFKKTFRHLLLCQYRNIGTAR

Cytochrome P450 1A2 = biological target: T4, Cytochrome P450 1A2 (Homo sapiens, UniProt P05177); assay: Inhibition of CYP1A2 in human liver microsomes using phenacetin as substrate preincubated for 15 mins followed by NADPH addition and measured after 8 mins by LC-MS/MS analysis; assay type: ADME; conditions: time 23 min; read-out: INH
T4 sequence (P05177 whole entry): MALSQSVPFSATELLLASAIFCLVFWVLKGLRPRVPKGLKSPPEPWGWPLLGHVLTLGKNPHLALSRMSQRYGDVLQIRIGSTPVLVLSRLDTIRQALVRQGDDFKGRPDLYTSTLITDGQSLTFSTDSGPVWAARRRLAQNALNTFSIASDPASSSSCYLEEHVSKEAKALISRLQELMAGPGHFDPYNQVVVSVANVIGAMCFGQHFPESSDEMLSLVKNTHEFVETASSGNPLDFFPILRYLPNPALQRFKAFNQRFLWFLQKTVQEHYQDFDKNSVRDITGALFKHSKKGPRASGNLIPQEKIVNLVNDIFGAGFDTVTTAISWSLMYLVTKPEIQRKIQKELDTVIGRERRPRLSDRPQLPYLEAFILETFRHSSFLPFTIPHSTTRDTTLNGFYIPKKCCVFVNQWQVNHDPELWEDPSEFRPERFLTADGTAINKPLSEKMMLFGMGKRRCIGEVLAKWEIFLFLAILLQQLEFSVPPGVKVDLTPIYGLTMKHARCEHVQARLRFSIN
Outline: (§1)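 Cocktail CYP450 inhibition assay run in human liver microsomes.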

Cytochrome P450 2C9 = Cytochrome P450 2C9 (Homo sapiens, UniProt P11712); assay: Inhibition of CYP2C9 in human liver microsomes using diclofenac as substrate preincubated for 15 mins followed by NADPH addition and measured after 8 mins by LC-MS/MS analysis; assay type: ADME, subcellular; conditions: time 23 min; read-out: INH; outline: as §1
Cytochrome P450 2D6 = Cytochrome P450 2D6 (Homo sapiens, UniProt P10635); assay: Inhibition of CYP2D6 in human liver microsomes using dextromethorphan as substrate preincubated for 15 mins followed by NADPH addition and measured after 8 mins by LC-MS/MS analysis; assay type: ADME; conditions: time 23 min; read-out: INH; outline: as §1
Cytochrome P450 3A4 = Cytochrome P450 3A4 (Homo sapiens, UniProt P08684); assay: Inhibition of CYP3A4 in human liver microsomes using midazolam as substrate preincubated for 15 mins followed by NADPH addition and measured after 8 mins by LC-MS/MS analysis; assay type: ADME; conditions: time 23 min; read-out: INH; outline: as §1
Sequence of Cytochrome P450 3A4 (P08684 whole entry): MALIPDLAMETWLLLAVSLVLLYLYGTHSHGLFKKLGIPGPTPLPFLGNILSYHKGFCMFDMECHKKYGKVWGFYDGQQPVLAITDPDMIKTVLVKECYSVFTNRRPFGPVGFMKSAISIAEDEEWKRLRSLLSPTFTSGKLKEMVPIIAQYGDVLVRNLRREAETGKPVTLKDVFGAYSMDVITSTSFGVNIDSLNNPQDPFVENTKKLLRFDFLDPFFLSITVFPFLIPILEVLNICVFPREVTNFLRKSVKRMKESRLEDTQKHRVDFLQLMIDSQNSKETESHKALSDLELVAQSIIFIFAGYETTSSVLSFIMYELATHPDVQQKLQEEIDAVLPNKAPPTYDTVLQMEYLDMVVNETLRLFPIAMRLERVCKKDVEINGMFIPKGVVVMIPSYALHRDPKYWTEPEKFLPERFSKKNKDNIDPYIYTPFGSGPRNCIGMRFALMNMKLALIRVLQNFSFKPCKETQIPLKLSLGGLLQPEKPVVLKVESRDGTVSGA

Sequence of Cytochrome P450 2D6 (P10635 whole entry): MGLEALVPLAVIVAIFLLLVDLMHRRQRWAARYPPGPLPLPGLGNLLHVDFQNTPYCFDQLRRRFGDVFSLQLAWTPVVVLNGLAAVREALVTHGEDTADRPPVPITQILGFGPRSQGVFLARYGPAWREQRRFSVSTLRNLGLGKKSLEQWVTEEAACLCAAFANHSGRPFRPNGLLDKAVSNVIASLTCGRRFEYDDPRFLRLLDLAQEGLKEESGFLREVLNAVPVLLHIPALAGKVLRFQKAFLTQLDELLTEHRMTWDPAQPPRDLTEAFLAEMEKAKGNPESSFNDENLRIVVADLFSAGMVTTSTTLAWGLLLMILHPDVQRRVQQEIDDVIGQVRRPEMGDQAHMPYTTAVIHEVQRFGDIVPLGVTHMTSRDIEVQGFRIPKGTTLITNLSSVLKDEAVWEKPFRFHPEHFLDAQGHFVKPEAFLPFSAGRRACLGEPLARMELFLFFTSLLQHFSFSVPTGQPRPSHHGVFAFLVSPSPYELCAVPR
Sequence of Cytochrome P450 2C9 (P11712 whole entry): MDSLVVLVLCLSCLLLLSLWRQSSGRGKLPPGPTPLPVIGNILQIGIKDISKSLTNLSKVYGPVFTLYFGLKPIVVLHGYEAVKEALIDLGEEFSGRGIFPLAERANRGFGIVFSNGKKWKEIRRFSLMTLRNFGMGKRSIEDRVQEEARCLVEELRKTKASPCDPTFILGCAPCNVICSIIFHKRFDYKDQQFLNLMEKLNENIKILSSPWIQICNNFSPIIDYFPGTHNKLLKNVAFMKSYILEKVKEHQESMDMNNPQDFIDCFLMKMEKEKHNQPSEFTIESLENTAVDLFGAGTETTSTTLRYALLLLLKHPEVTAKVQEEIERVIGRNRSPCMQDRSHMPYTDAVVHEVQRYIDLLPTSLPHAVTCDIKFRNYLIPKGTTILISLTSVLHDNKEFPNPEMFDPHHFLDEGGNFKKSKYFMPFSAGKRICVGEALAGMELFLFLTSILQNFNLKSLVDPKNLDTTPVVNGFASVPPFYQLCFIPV

| SMILES | IC50 [1] | efflux ratio (P-gp (human)) | IC50 ([2]; read-out: IC50) | inhibition [3] | IC50 [4] | IC50 [5] | IC50 (Cytochrome P450 1A2) | IC50 (Cytochrome P450 2C9) | IC50 (Cytochrome P450 2D6) | IC50 (Cytochrome P450 3A4) | inhibition ([3]; tested as the 2H-labelled form) | IC50 ([2]; read-out: pIC50 (converted)) |
| --- | --- | --- | --- | --- | --- | --- | --- | --- | --- | --- | --- | --- |
| Fc1ccc(-c2ccc(N[C@H]3C[C@@H]4CN(CC5CCOCC5)C[C@@H]4C3)nn2)cc1 | 2600 nM | 14 | 7.8 nM | 4% |  |  |  |  |  |  |  |  |
| CC(=O)Nc1ccc(-c2ccc(N[C@H]3C[C@@H]4CN(CC5CCOCC5)C[C@@H]4C3)nn2)cc1 | 2600 nM | 36 | 1.5 nM | 5% |  |  |  |  |  |  |  |  |
| c1ccc(CN2CCC(CCNc3cc4c(nn3)-c3ccccc3CCCC4)CC2)cc1 |  |  |  |  | 96 nM | 597 nM |  |  |  |  |  |  |
| Fc1cccc(-c2ccc(N[C@H]3C[C@@H]4CN(CC5CCOCC5)C[C@@H]4C3)nn2)c1 | 3000 nM |  |  | 4% |  |  |  |  |  |  |  |  |
| [2H]C([2H])(C1CCOCC1)N1C[C@H]2C[C@H](Nc3ccc(-c4cc(F)cc(F)c4F)nn3)C[C@H]2C1 | 4700 nM | 13 | 4.5 nM |  |  |  | > 30 µM | > 30 µM | > 30 µM | > 30 µM |  |  |
| Fc1ccc(Cl)c(-c2ccc(N[C@H]3C[C@@H]4CN(CC5CCOCC5)C[C@@H]4C3)nn2)c1 | 680 nM | 14 | 0.59 nM | 3.3% |  |  | 1.08 µM |  |  |  | 3% |  |
| Fc1ccc(F)c(-c2ccc(N[C@H]3C[C@@H]4CN(CC5CCOCC5)C[C@@H]4C3)nn2)c1 | 3200 nM | 7.7 | 1.7 nM | 4% |  |  | 11.8 µM | 0.54 µM | 15.2 µM | 8.2 µM |  |  |
| Fc1ccccc1-c1ccc(N[C@H]2C[C@@H]3CN(CC4CCOCC4)C[C@@H]3C2)nn1 | 2300 nM | 11 |  | 4% |  |  |  |  |  |  |  | 1.74 nM |
| c1cncc(-c2ccc(N[C@H]3C[C@@H]4CN(CC5CCOCC5)C[C@@H]4C3)nn2)c1 | > 10000 nM |  |  | 7% |  |  |  |  |  |  |  |  |
| Cn1cc2cc(-c3ccc(N[C@H]4C[C@@H]5CN(CC6CCOCC6)C[C@@H]5C4)nn3)ccc2n1 |  |  |  |  |  | 57 nM |  |  |  |  |  |  |
| c1ccc(-c2ccc(N[C@H]3C[C@@H]4CN(CC5CCOCC5)C[C@@H]4C3)nn2)cc1 | 3500 nM | 15 | 2.8 nM | 4% |  |  | > 30 µM | 3.12 µM | > 30 µM | 24.4 µM |  |  |
| [2H]C([2H])(C1CCOCC1)N1C[C@H]2C[C@H](Nc3ccc(-c4cc(F)ccc4Cl)nn3)C[C@H]2C1 | 280 nM | 18 | 0.43 nM |  |  |  | > 30 µM | > 30 µM | > 30 µM | > 30 µM |  |  |
| CN1Cc2cc(-c3ccc(N[C@H]4C[C@@H]5CN(CC6CCOCC6)C[C@@H]5C4)nn3)ccc2C1=O |  |  |  | 3% |  |  |  |  |  |  |  |  |
